Results on 2 molecules are retold here after publication PMC9575405 (ACS infectious diseases, 2021).

The test system of assay [1] is S. aureus ATCC 13709 (Smith). The assay is described as follows: Mouse abscess infection model. The format is in vivo. To be noted: after 26 h; orally at 20 mg/kg. In a few lines: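 Female CD-1 mice were infected s.c. in the right flank under anaesthesia with 0.25 mL inoculum (OD625 0.1 saline suspension from plate culture; target 1.0×10^6, actual 1.4×10^6 CFU/mouse) mixed with […] beads. From 2 h post-infection, test compounds were injected into the abscess (100 uL), repeated 12 h later; positive control was oral. Five per group; T=0 group sampled. Abscess CFU at 26 h; mean and SD.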

The test system of another assay is S. aureus Smith. The assay is described as follows: Mouse septicemia model. Format: in vivo. To be noted: 10 mg/kg i.v., five mice. The gist of the method: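 CD-1 female mice (18–20 g), acclimated 5 days, were infected i.p. with 0.5 ml of S. aureus (overnight liquid culture diluted 1:10, grown 5 h shaking) diluted in 5% hog gastric mucin, pH 7.4, to give ≥90% mortality within 48 h (1.6 × 10^6 CFU). Single slow i.v. bolus at 10 mL/kg 1 h post-infection. Five mice per treatment group; ten vehicle-dosed infection controls. Read-out: survival.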

On to `CC(=O)NC[C@H]1CN(c2ccc(N3CCOCC3)c(F)c2)C(=O)O1` [linezolid], for which the “increase in CFUs” value in assay [1] was 1 log10. As to `CN[C@H](CC(C)C)C(=O)N[C@H]1C(=O)N[C@@H](CC(N)=O)C(=O)N[C@H]2C(=O)N[C@H]3C(=O)N[C@H](C(=O)N[C@H](C(=O)O)c4cc(O)cc(O)c4-c4cc3ccc4O)[C@H](O)c3ccc(c(Cl)c3)Oc3cc2cc(c3O[C@@H]2O[C@H](CO)[C@@H](O)[C@H](O)[C@H]2O[C@H]2C[C@](C)(N)[C@H](O)[C@H](C)O2)Oc2ccc(cc2Cl)[C@H]1O` [vancomycin], the survival result in the assay with S. aureus Smith was “all five mice”.
